Assay results gathered from unrelated publications.
Compare with care: the assays were run in different laboratories.
Target: STE20-like serine/threonine-protein kinase (SLK, Homo sapiens, UniProt Q9H2G2)

| SMILES | effect on | technique | tested at | remaining binding [%] |
| --- | --- | --- | --- | --- |
| COc1ccnn2ncc(-c3ccnc(N(C)C)n3)c12 | binding | – | 1 µM | 86 |
| O=C(NCC1CCOCC1)c1n[nH]cc1NC(=O)c1c(F)cccc1F | binding | competition with immobilised ligand | 1 µM | 99 |
| O=C(NCCCN1CCOCC1)c1ccc(Nc2ncc(Cl)c(-c3ccc(Cl)s3)n2)cc1 | binding | competition with immobilised ligand | 1 µM | 8 |
| c1ccc(N2CCN(Cc3nc4ccccc4[nH]3)CC2)nc1 | binding | competition with immobilised ligand | 1 µM | 93 |
| COc1ncc2cc3ccccc3nc2c1C#N | cell-free assay | competition with immobilised ligand | 5 µM | 89 |
| CC(=O)N1CCC(c2ccc(C(=O)NC3=NCCN3)cc2C(F)(F)F)CC1 | cell-free assay | competition with immobilised ligand | 1 µM | 94 |
| CCN1CCN(Cc2ccc(C(=O)Nc3ccc(C)c(Oc4ccc5c(c4)CC(=O)N5)c3)cc2C(F)(F)F)CC1 | binding | competition with immobilised ligand | 1 µM | 76 |
| N[C@H]1CCN(c2nccc(-c3cnn4ncccc34)n2)C1 | binding | – | 1 µM | 86 |
| COc1cnc(Nc2cccc(S(N)(=O)=O)c2)nc1N1CCN(c2ccccc2)CC1 | binding | competition with immobilised ligand | 1 µM | 99 |
| CN(CCCC(F)(F)F)c1nccc(-c2cnn3ncccc23)n1 | binding | – | 1 µM | 85 |
| C[C@@H]1CN(c2cc(-c3n[nH]c4ccc(OC5(C)CC5)cc34)ncn2)C[C@H](C)O1 | cell-free assay | competition with immobilised ligand | 0.1 µM | 98 |
| O=C(c1ccc(Nc2nccc(-c3cc4ccccc4s3)n2)cc1)N1CCC(N2CCCC2)CC1 | binding | competition with immobilised ligand | 1 µM | 13 |
| C[C@@H](c1ccc(-n2cnc3c(N)ncnc32)cc1)N1CCc2nn(C)c(Cc3ccccc3)c2C1=O | binding | competition with immobilised ligand | 0.1 µM | 100 |
| CN([C@@H]1CCc2c(CC(=O)O)c3cc(S(C)(=O)=O)ccc3n2C1)S(=O)(=O)c1ccc(F)cc1 | cell-free assay | competition with immobilised ligand | 1 µM | 100 |
| CN(c1nccc(-c2cnn3ncccc23)n1)C1CC1 | binding | – | 1 µM | 100 |
| C=CC(=O)N1CCC(C(=O)NCC(=O)N2CCN(c3nc(-c4cnc(N)nc4C(F)F)nc(N4CCOCC4)n3)CC2)CC1 | binding | competition with immobilised ligand | 1 µM | 80 |
| O=C(O)[C@H]1[C@H](Cn2nnc3ccccc3c2=O)CC[C@@H]1C(=O)c1ccc(OCCC2CCOCC2)cc1 | cell-free assay | competition with immobilised ligand | 1 µM | 96 |
| CN(C)c1nccc(-c2cnn3ncccc23)n1 | binding | – | 1 µM | 100 |
| Cc1c(NC(=O)c2cc(C(N)=O)nc3cc(F)ccc23)c(C(F)(F)F)nn1Cc1ccc(C(C)(C)C)cc1 | cell-free assay | competition with immobilised ligand | 1 µM | 100 |
| C[C@@H]1CCN(c2nccc(-c3cnn4ncccc34)n2)C1 | binding | – | 1 µM | 87 |
| O=C(c1ccc(Nc2ncc(Cl)c(-c3ccc(Cl)s3)n2)cc1)N1CCC(N2CCCC2)CC1 | binding | competition with immobilised ligand | 1 µM | 1.2 |
